Laboratory results from ChEMBL document CHEMBL1138185, “Discovery of protein phosphatase 2C inhibitors by virtual screening” (J Med Chem, 2006).
Calls of active or inactive are those of the source. No cut-off for these calls is given here.

Tests used:
[1] = target: Protein phosphatase 1A (Rattus norvegicus) (UniProt P20650); assay: Inhibition of PP2C alpha
[2] = target: Protein phosphatase 1A (Rattus norvegicus) (UniProt P20650); assay: Inhibition of PP2C alpha at 100 uM
[3] = target: Calcineurin PP2B (Rattus norvegicus); assay: Inhibition of PP2B
[4] = Inhibition of PP1
Summary of the method: (§1)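 PP1 catalytic fragment acting on 32P-labeled phosphorylase a, which was made from rabbit muscle phosphorylase b with phosphorylase kinase. Duplicate reactions were started with substrate, run 10 min at room temperature and stopped with TCA. Released 32P measured by Cerenkov counting.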

[5] = Inhibition of PP2A
Summary of the method: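 Substrate: DARPP-32 pThr34, from rat DARPP-32 expressed in E. coli as a His-tag fusion and phosphorylated by PKA with γ-32P-ATP. Enzyme: PP2A trimer partially purified from rat brain. Duplicate reactions, 10 min at room temperature, stopped with TCA. Supernatant and pellet 32P counted by Cerenkov.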

[6] = Inhibition of PP1 at 100 uM
Summary of the method: as §1

Chain of Protein phosphatase 1A (Rattus norvegicus) (P20650 whole entry, looked up): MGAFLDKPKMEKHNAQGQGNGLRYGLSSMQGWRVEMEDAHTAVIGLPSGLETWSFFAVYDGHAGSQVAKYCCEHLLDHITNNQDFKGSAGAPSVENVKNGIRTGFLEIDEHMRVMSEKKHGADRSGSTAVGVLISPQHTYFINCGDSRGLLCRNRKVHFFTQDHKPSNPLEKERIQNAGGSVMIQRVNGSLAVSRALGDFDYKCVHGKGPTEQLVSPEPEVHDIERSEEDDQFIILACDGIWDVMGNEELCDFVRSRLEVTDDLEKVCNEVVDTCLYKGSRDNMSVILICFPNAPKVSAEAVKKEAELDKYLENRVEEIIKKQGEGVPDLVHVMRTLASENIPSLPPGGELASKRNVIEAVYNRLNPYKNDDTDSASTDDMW

SMILES	inhibition [2] [%]	Activity [5]	further results
Ic1ccc2c(c1)N(c1ccccc1)c1cc(Nc3ccc4nc5ccc(I)cc5[n+](-c5ccccc5)c4c3)ccc1N2	> 50		
CC1(C)N=C(N)N=C(N)N1c1ccc(CCCCc2ccccc2)cc1			IC50 [3]: 50 µM; IC50 [4]: 50 µM; IC50 [5]: 50 µM
CCCCCCCCCCCC1N=C(N)N=C(N)N1c1cccc(Br)c1 (configuration not stated)		Active	
CC1Oc2cc3c(-c4c(O)cc(O)c5c(O)c6c(cc45)OC(C)C(C)C6=O)c(O)cc(O)c3c(O)c2C(=O)C1C (configuration not stated)		Active	

Continued, in another order:

inhibition [2] [%]	Activity [5]	SMILES	further results
> 50		C/N=C(N)/N=C(\N)Nc1cc2ccccc2c2ccccc12	IC50 [1]: 20 µM
> 30		CC(C)CC(N)C(=O)Nc1ccc2ccccc2c1 (configuration not stated)	
> 30	Active	Cc1cc(N)c2cc(NC(=O)Nc3ccc4nc(C)cc(N)c4c3)ccc2n1	Activity [6]: Active
